Series [1] relates to MV4-11. Kind of series: Cell cycle arrest in human MV4-11 cells assessed as accumulation at G2/M phase at 5 times GI50 after 24 hrs by propidium iodide staining based flow cytometry (reference value: 18.11%). Format: functional. The method, boiled down: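 MV4-11 cells were treated with increasing concentrations for 24 h. Cells were then harvested, fixed and stained with propidium iodide before flow cytometric cell cycle analysis.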

For series [2], the system named is MV4-11. Kind of series: Cell cycle arrest in human MV4-11 cells assessed as accumulation at G1 phase at 0.20 uM after 24 hrs by propidium iodide staining based flow cytometry (reference value: 61.01%). Format: functional.
The subject of series [3] is MV4-11. Kind of series: Cell cycle arrest in human MV4-11 cells assessed as accumulation at G1 phase at 0.40 uM after 24 hrs by propidium iodide staining based flow cytometry (reference value: 61.01%). Format: functional.
Series [4] has as its system MV4-11. The series is described as follows: Cell cycle arrest in human MV4-11 cells assessed as accumulation at G1 phase at 0.04 uM after 24 hrs by propidium iodide staining based flow cytometry (reference value: 61.01%). Format: functional.
Series [5] relates to MV4-11. Kind of series: Cell cycle arrest in human MV4-11 cells assessed as accumulation at G2/M phase at 0.04 uM after 24 hrs by propidium iodide staining based flow cytometry (reference value: 17.94%). Format: functional.
The subject of series [6] is MV4-11. The series is described as follows: Cell cycle arrest in human MV4-11 cells assessed as accumulation at sub-G1 phase at 0.20 uM after 24 hrs by propidium iodide staining based flow cytometry (reference value: 1.99%). Format: functional.
Series [7] is described as follows: Half life in BALB/c mouse at 2 mg/kg, iv up to 24 hrs by LC-MS/MS analysis. Format: ADME, organism-based. To be noted: in vivo. The gist of the method:
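Single-dose pharmacokinetics in male BALB/c mice, 2 mg/kg IV or 10 mg/kg PO.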

The nature of series [8]: Tmax in albino Wistar rat at 20 mg/kg administered via oral gavage measured up to 24 hrs by LC-MS/MS analysis. Format: ADME, organism-based. To be noted: in vivo. The method, boiled down: (§1)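 Single-dose pharmacokinetics in male animals: albino Wistar rats given 5 mg/kg IV or 20 mg/kg PO, and BALB/c mice given 2 mg/kg IV or 10 mg/kg PO.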
Series [9] in a line: Volume of distribution at steady state in albino Wistar rat at 5 mg/kg, iv up to 24 hrs by LC-MS/MS analysis. Format: ADME, organism-based. To be noted: in vivo, read-out: Vdss. The gist of the method: as §1
Series [10] in a line: AUC (0 to t) in albino Wistar rat at 20 mg/kg administered via oral gavage measured up to 24 hrs by LC-MS/MS analysis. Format: ADME, organism-based. Further details: dose 20 mg/kg, time < 24 hr, route oral. The note with it: in vivo.
The species entered for a further series is Homo sapiens. The series is described as follows: Selectivity ratio of Ki for CDK2/cyclin A (unknown origin) to Ki for CDK4/cyclin D1 (unknown origin). The gist of the method: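 Apparent Ki for each CDK–cyclin complex (CDK4–cyclin D1, CDK6–cyclin D3, CDK2–cyclin A) calculated from the half-maximal inhibition (IC50) and that kinase's Km(ATP). The selectivity ratio is the CDK2 Ki divided by the CDK4 or CDK6 Ki.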

Series [11] can be described thus: AUC (0 to t) in BALB/c mouse at 2 mg/kg, iv up to 24 hrs by LC-MS/MS analysis. The class given is ADME, organism-based. Further details: dose 2 mg/kg, time < 24 hr, route intravenous. The note with it: in vivo.
Series [12] is described as follows: Oral bioavailability in BALB/c mouse at 10 mg/kg measured up to 24 hrs by LC-MS/MS analysis. The note with it: in vivo. Format: ADME, organism-based. The gist of the method: as §1
Series [13] can be described thus: Apparent permeability co-efficient from basolateral to apical side in human Caco2 cells. The class given is ADME, cell-based. The note with it: Caco-2. The method, boiled down:
(§2)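 Caco-2 monolayer assay measuring the apparent permeability coefficient (P_app, 10^-6 cm/s) in the A→B and B→A directions. Efflux ratio is the mean P_app B-A divided by the mean P_app A-B.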

The nature of series [14]: Clearance in BALB/c mouse at 2 mg/kg, iv up to 24 hrs by LC-MS/MS analysis. The class given is ADME, organism-based. To be noted: in vivo.
Series [15] has as its target Dual specificity tyrosine-phosphorylation-regulated kinase 3 (Homo sapiens) (UniProt O43781). Kind of series: Inhibition of DYRK3 (unknown origin) at 1 uM in presence of [gamma-33P]-ATP […]. The method, boiled down: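 Broad kinome panel of 369 kinases screened at 1 µM test concentration.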
Series [16] is described as follows: Clearance in albino Wistar rat at 5 mg/kg, iv up to 24 hrs by LC-MS/MS analysis. Format: ADME, organism-based. The note with it: in vivo.
Series [17] concerns MV4-11. The series is described as follows: Antitumor activity against human MV4-11 cells xenografted in nude BALB/c mouse assessed as tumor volume at 100 mg/kg, po qd administered for 33 consecutive days measured on day 31. Format: functional.
Series [18] has as its target Cyclin-dependent kinase 4/cyclin D1 (Homo sapiens, UniProt P11802). Kind of series: Inhibition of CDK4/cyclin D1 (unknown origin) in presence of [gamma-33P]-ATP […]. The class given is protein-complex assay. To be noted: read-out: Ki(app).
Series [19] in a line: Octanol/aqueous buffer partition co-efficient, log D of the compound at pH 7.4 by shake-flask method. The class given is physicochemical.
In a further series the test system is Mus musculus. Kind of series: Toxicity in nude BALB/c mouse xenografted with human MV4-11 cells assessed as overt toxicity at 100 mg/kg, po qd for 33 consecutive days and left untreated for another 50 days. The class given is organism-based. To be noted: in vivo, 1200 h.
In series [20] the target is Cyclin-dependent kinase 7/ cyclin H (Homo sapiens) (UniProt P51946+P50613). Kind of series: Inhibition of CDK7/cyclin H (unknown origin) in presence of [gamma-33P]-ATP […]. Format: protein-complex assay.
Another series has as its target Cytochrome P450 1A2 (Homo sapiens, UniProt P05177). Kind of series: Inhibition of CYP1A2 in human liver microsomes using ethoxyresorufin as substrate in presence of NADPH. Format: ADME. The method, boiled down: (§3)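 Human liver microsomes with NADPH and isoform-specific probe substrate (midazolam CYP3A4, dextromethorphan CYP2D6, ethoxyresorufin CYP1A, tolbutamide CYP2C9, mephenytoin CYP2C19); IC50 reported in µM.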

Series [21] in a line: Tmax in BALB/c mouse at 10 mg/kg administered via oral gavage measured up to 24 hrs by LC-MS/MS analysis. The class given is ADME, organism-based. To be noted: in vivo. The gist of the method: as §1
Series [22] can be described thus: Half-life in albino Wistar rat at 5 mg/kg, iv up to 24 hrs by LC-MS/MS analysis. The class given is ADME, organism-based. To be noted: in vivo. The gist of the method:
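Single-dose pharmacokinetics in male albino Wistar rats, 5 mg/kg IV.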

For series [23], the system named is MV4-11. The series is described as follows: Antitumor activity against human MV4-11 cells xenografted in nude BALB/c mouse assessed as tumor growth inhibition at 100 mg/kg, po qd administered for 33 consecutive days measured on day 50. The class given is functional, organism-based.
For a further series, the target named is CDK2/Cyclin A2 (Homo sapiens, UniProt P24941). Kind of series: Inhibition of CDK2/cyclin A (unknown origin) in presence of [gamma-33P]-ATP […]. The class given is protein-complex assay. The note with it: read-out: Ki(app).
Series [24] addresses Cyclin-dependent kinase 4/6 (Homo sapiens) (UniProt P11802+Q00534). Kind of series: Inhibition of CDK4/6 in human MV4-11 cells assessed as reduction in Rb phosphorylation at Ser780 after 12 to 24 hrs by Western blot analysis. The class given is cell-based. The gist of the method: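 MV4-11 cells treated 12 or 24 h across a dose series; Rb phospho-Ser780 detected by Western blot with β-actin as loading control; two independent experiments.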

A short description of series [25]: Dissociation constant, pKa of the compound by pH-metric titration method. The class given is physicochemical.
Series [26] in a line: AUC (0 to t) in albino Wistar rat at 5 mg/kg, iv up to 24 hrs by LC-MS/MS analysis. To be noted: in vivo. The class given is ADME, organism-based. More on the design: dose 5 mg/kg, time < 24 hr, route intravenous.
Another series concerns the target Cytochrome P450 2D6 (Homo sapiens, UniProt P10635). The series is described as follows: Inhibition of CYP2D6 in human liver microsomes using dextromethorphan as substrate in presence of NADPH. The class given is ADME. The method, boiled down:
as §3

A short description of series [27]: Efflux ratio of apparent permeability co-efficient from basolateral to apical side over apical to basolateral side in human Caco2 cells. The class given is ADME, cell-based. To be noted: Caco-2. The gist of the method:
as §2

The source made the active and inactive calls. The calls are words filed in the database; no cut-off is given here.

Sequence of Cytochrome P450 2D6 (P10635 whole entry): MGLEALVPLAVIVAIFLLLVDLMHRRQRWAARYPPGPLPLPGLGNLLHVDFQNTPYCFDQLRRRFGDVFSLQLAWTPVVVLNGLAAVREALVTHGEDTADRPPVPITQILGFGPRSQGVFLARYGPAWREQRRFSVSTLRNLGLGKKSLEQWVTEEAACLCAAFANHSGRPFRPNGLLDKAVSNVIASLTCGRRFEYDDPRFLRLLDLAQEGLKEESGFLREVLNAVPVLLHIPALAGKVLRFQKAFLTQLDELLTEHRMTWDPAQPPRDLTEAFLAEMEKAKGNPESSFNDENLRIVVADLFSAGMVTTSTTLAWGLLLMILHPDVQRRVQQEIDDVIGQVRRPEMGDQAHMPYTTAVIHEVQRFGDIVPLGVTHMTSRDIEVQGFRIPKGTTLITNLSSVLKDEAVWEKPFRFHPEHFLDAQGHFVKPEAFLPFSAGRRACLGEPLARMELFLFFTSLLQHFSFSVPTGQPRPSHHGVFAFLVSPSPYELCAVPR
Sequence of Dual specificity tyrosine-phosphorylation-regulated kinase 3 (Homo sapiens) (O43781 whole entry): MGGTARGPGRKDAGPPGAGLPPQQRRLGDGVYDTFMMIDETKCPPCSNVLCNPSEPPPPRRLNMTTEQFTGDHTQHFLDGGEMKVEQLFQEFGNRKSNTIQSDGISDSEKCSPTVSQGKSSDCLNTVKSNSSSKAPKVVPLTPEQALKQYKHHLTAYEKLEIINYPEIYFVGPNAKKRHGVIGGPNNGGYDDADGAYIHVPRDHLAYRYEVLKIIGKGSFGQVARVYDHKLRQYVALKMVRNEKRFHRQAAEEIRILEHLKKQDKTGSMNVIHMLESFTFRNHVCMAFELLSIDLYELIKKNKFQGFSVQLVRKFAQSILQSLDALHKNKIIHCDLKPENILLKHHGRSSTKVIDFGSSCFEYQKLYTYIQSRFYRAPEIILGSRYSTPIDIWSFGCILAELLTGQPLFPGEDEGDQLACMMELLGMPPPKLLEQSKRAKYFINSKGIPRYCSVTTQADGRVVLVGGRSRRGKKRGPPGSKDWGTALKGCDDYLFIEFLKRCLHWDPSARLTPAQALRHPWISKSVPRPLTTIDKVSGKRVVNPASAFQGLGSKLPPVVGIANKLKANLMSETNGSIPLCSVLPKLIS
Sequence of Cyclin-dependent kinase 4/cyclin D1 (P11802 whole entry): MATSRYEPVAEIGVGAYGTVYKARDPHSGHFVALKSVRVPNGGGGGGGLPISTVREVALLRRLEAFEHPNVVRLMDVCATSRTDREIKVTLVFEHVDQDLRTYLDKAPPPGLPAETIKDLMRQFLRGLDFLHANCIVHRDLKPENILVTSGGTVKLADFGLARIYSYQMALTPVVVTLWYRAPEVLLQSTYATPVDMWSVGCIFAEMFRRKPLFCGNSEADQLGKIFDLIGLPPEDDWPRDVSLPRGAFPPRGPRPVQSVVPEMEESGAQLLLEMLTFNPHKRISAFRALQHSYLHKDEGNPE
Sequence of Cyclin-dependent kinase 4/cyclin D1 (P24385 whole entry, further chain): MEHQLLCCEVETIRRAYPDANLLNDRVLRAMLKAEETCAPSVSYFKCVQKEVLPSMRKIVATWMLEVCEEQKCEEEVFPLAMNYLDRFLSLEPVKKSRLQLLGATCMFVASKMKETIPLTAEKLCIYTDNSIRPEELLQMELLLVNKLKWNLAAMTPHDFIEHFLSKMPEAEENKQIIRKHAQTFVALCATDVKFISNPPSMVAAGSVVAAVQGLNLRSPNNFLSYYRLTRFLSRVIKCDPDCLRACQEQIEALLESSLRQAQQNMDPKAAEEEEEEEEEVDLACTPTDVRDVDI
Sequence of Cyclin-dependent kinase 4/6 (Homo sapiens) (P11802 whole entry, looked up): as the sequence (P11802 whole entry) above
Sequence of Cyclin-dependent kinase 4/6 (Homo sapiens) (Q00534 whole entry, looked up): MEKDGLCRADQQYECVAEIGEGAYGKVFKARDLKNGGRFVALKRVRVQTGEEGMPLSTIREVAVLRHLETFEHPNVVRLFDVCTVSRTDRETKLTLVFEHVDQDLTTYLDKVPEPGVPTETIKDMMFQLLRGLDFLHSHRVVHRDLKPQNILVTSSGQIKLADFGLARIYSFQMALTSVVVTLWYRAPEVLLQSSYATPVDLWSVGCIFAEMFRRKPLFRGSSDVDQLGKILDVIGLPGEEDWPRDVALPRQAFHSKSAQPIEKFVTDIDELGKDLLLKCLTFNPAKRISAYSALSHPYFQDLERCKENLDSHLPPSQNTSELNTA
Sequence of Cytochrome P450 1A2 (P05177 whole entry, canonical isoform): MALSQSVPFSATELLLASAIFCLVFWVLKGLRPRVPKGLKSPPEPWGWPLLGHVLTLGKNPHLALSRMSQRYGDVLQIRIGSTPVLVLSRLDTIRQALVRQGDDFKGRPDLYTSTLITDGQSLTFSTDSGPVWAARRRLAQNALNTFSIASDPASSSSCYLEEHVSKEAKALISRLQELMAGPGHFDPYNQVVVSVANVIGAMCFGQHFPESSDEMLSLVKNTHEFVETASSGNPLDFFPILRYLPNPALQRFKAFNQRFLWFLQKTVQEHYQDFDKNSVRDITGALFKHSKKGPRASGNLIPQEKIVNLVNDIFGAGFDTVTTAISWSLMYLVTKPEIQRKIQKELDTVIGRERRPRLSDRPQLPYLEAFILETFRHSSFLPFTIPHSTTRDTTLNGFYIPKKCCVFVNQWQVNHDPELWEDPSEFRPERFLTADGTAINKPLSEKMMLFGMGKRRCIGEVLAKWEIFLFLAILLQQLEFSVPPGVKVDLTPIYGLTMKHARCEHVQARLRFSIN

Regarding `CC(=O)c1c(C)c2cnc(Nc3ccc(N4CCNCC4)cn3)nc2n(C2CCCC2)c1=O` [PALBOCICLIB], the Activity came to 4.13% with MV4-11 [1]; 80.66% with MV4-11 [2]; 85.35% in the series with MV4-11 [3]; 68.17% with MV4-11 [4]; 13.4% with MV4-11 [5]; 4.22% in the series with MV4-11 [6].

`Cc1nc(NC2CCCC2)sc1-c1ccnc(Nc2ccc(N3CCOCC3)cn2)n1`: the half-life in [7] was 1.7 h; in [22], 4.2 h. For the same compound, the results for the Activity with MV4-11 [1] and in the series on Mus musculus were 10.91% and “Non-Toxic”, respectively. In addition, the Tmax in series [8] was 3.7 h; in series [21], 2 h. For the same compound, the Vd in [9] was found to be 1.5 L/kg. Further, the AUC(0-t) at 24 h stood at 15.9 µM·h in [10], 1.2 µM·h in [11] and 15.9 µM·h in [26]. For the same compound, in the series filed under Homo sapiens, the Ratio Ki was more than 1200. This compound also returned a bioavailability in series [12] of 100%. Besides, in [13], the Papp B→A was determined as 3.98 ×10⁻⁶ cm/s. Moreover, the clearance in [14] is 58.3 mL/min/kg; in series [16], 11.8 mL/min/kg. In addition, the inhibition entry in series [15] is “Active”. For the same compound, in the series with MV4-11 [17], the T/C was 30%. In addition, the Ki in series [18] was 0.004 µM; at CDK2/Cyclin A2 it was 4.68 µM. Moreover, the logD in series [19] turned out to be 4.4. The “Ki(app)” value in series [20] is “inactive”. Also, the IC50 on Cytochrome P450 1A2 and on Cytochrome P450 2D6 was more than 25 µM throughout. Also, the TGI entry in the series with MV4-11 [23] is “Active”. In addition, the inhibition result in series [24] is “Dose-dependent effect”. The pKa in series [25] is 3.98 to 5.68. In addition, in series [27], the efflux ratio was in the range of 0.396 to 4.

Source of the values: ChEMBL document CHEMBL4004830 (J Med Chem, 2017).
